According to ChEMBL document CHEMBL4765445, “Structure-activity relationship study of novel quinazoline-based 1,6-naphthyridinones as MET inhibitors with potent antitumor efficacy” (Eur J Med Chem, 2020):
pIC50: −log10 of the molar value.

How the values were obtained:
[1] = target: Vascular endothelial growth factor receptor 2 (Homo sapiens, UniProt P35968); experiment: Inhibition of recombinant VEGFR2 kinase domain (unknown origin)
Outline: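 In vitro kinase assay using purified recombinant VEGFR-2 kinase domain; IC50 determined.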

[2] = target: T1, Hepatocyte growth factor receptor (Homo sapiens, UniProt P08581); experiment: Inhibition of recombinant MET kinase domain (unknown origin)
T1 sequence (P08581 whole entry, the tested form may be a part): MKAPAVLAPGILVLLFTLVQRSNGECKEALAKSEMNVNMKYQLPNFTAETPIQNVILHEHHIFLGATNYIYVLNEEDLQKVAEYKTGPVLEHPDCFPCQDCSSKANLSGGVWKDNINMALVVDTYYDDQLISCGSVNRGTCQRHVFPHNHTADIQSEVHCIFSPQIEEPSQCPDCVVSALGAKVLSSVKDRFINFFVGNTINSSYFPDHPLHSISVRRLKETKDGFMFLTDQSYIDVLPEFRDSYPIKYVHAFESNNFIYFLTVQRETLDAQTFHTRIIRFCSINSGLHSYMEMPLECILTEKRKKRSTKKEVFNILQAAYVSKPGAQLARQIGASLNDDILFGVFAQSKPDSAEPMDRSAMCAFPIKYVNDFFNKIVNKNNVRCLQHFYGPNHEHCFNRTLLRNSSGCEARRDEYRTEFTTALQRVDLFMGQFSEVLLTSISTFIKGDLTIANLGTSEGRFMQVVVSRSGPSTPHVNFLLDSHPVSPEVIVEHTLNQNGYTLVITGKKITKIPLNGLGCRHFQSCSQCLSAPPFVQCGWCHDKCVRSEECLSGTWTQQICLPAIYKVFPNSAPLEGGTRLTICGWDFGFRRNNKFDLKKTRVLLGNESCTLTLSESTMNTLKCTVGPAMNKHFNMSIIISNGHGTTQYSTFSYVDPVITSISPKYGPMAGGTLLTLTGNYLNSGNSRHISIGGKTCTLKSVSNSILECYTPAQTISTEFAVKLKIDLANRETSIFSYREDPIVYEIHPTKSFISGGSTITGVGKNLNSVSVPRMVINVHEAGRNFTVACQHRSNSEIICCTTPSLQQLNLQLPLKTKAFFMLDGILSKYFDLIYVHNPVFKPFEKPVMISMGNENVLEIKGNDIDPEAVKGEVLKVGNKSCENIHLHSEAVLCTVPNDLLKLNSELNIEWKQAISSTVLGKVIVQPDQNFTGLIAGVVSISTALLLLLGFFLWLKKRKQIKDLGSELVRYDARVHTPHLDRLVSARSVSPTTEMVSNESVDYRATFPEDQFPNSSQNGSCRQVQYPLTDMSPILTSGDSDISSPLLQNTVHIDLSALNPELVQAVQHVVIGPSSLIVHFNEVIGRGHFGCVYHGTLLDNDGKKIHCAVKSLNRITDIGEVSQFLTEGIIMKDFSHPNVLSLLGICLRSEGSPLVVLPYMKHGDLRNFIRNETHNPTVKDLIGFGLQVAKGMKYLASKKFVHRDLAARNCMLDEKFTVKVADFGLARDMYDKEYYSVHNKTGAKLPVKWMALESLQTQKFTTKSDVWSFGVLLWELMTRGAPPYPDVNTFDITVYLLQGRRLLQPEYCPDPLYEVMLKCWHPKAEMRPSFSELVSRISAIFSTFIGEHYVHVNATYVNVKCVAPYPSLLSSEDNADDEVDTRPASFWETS

[3] = Half life in human liver microsomes; type: ADME, Microsome
[4] = organism: Homo sapiens; experiment: Selectivity ratio of IC50 for recombinant VEGFR2 (unknown origin) to IC50 for recombinant MET (unknown origin)
Outline: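 In vitro enzyme assays used purified recombinant MET and VEGFR-2 kinase domains, each tested separately. IC50 values are in nM. The ratio divides the VEGFR-2 enzyme IC50 by the MET enzyme IC50.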

[5] = target: T1, Hepatocyte growth factor receptor; experiment: Inhibition of MET in human MKN-45 cells assessed as reduction in HGF-mediated autophosphorylation; type: cell-based
[6] = Clearance in rat at 5 mg/kg, iv; type: ADME, organism-based; details: in vivo
Outline: (§1)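 Rat pharmacokinetics used 10 mg/kg p.o. and 5 mg/kg i.v. with vehicle 70% PEG400-30% water. Plasma concentration–time curves gave Cmax, Tmax, T1/2, AUC0-∞, CL, Vz and oral bioavailability F. Values are the average of three animals.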

[7] = Cmax in nude mouse xenografted with human U-87 MG cells at 25 mg/kg, po administered once daily for 3 weeks; type: ADME, organism-based; set-up: route oral, dose 25 mg/kg, time 3 weeks; details: in vivo
Outline: (§2)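 PK/PD sampling was done within the U-87 MG nude-mouse xenograft study. Compound was given p.o. once daily for 21 days in 70% PEG-400/H₂O. Cmax and AUC0-t were measured in plasma.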

[8] = Cmax in rat at 10 mg/kg, po; type: ADME, organism-based; set-up: route oral, dose 10 mg/kg; details: in vivo; outline: as §1
[9] = AUC (0 to t) in nude mouse xenografted with human U-87 MG cells at 25 mg/kg, po administered once daily for 3 weeks; type: ADME, organism-based; set-up: time 3 weeks, dose 25 mg/kg; details: in vivo
[10] = Tmax in rat at 10 mg/kg, po; type: ADME, organism-based; details: in vivo; outline: as §1
[11] = AUC (0 to t) in nude mouse xenografted with human U-87 MG cells at 75 mg/kg, po administered once daily for 3 weeks; type: ADME, organism-based; set-up: time 3 weeks, dose 75 mg/kg; details: in vivo
[12] = target: Mast/stem cell growth factor receptor Kit (Homo sapiens, UniProt P10721); experiment: Inhibition of c-KIT (unknown origin)
Mast/stem cell growth factor receptor Kit, sequence (P10721 whole entry): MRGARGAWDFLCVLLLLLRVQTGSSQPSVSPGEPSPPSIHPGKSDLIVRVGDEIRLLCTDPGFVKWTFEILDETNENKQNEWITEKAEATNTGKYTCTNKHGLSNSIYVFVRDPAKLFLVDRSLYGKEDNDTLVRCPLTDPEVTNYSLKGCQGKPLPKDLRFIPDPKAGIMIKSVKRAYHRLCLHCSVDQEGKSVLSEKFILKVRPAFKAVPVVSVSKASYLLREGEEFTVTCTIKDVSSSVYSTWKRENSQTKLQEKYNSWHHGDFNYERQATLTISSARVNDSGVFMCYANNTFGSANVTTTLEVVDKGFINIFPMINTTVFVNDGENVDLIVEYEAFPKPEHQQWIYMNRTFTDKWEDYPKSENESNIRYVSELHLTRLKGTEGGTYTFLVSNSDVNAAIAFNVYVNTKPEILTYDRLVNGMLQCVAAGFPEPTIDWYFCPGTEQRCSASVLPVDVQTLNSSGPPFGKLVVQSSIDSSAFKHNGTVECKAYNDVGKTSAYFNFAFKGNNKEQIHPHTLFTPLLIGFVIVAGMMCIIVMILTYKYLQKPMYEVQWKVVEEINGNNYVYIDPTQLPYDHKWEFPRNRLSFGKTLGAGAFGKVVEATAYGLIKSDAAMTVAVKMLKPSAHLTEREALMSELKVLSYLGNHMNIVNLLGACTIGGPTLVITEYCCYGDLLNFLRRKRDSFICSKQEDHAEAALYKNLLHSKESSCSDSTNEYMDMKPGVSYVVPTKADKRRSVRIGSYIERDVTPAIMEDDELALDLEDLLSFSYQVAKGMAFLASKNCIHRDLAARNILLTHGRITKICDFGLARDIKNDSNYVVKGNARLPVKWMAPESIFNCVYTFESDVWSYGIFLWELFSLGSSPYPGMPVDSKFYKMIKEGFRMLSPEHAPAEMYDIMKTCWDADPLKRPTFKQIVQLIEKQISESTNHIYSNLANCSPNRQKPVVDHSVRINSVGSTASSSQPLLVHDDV

[13] = system: U-87 MG; experiment: Antitumor activity against human U-87 MG cells xenografted in po dosed nude mouse assessed as tumor growth inhibition administered once daily for 3 weeks; type: functional, U-87MG ATCC
[14] = system: U-87 MG; experiment: Antitumor activity against human U-87 MG cells xenografted in nude mouse assessed as tumor growth inhibition at 75 mg/kg, po administered once daily for 3 weeks relative to control; type: functional, U-87MG ATCC; details: 504 h, read-out: TGI
[15] = Half life in rat at 10 mg/kg, po; type: ADME, organism-based; details: in vivo; outline: as §1
[16] = system: U-87 MG; experiment: Antitumor activity against human U-87 MG cells xenografted in nude mouse assessed as tumor growth inhibition at 25 mg/kg, po administered once daily for 3 weeks; type: functional, U-87MG ATCC; details: 504 h, read-out: TGI
[17] = AUC (0 to infinity) in rat at 5 mg/kg, iv; type: ADME, organism-based; set-up: time infinity, route intravenous, dose 5 mg/kg; details: in vivo
[18] = Clearance in rat at 10 mg/kg, po; type: ADME, organism-based; details: in vivo; outline: as §1
[19] = Cmax in rat at 5 mg/kg, iv; type: ADME, organism-based; set-up: route intravenous, dose 5 mg/kg; details: in vivo; outline: as §1
[20] = Apparent volume of distribution in rat at 5 mg/kg, iv; type: ADME, organism-based; details: in vivo, read-out: Vz; outline: as §1
[21] = AUC (0 to infinity) in rat at 10 mg/kg, po; type: ADME, organism-based; set-up: time infinity, route oral, dose 10 mg/kg; details: in vivo
[22] = Oral bioavailability in rat at 10 mg/kg; type: ADME, organism-based; details: in vivo; outline: as §1
[23] = target: T2, Receptor-type tyrosine-protein kinase FLT3 (Homo sapiens, UniProt P36888); experiment: Inhibition of FLT3 (unknown origin)
T2 sequence (P36888 whole entry): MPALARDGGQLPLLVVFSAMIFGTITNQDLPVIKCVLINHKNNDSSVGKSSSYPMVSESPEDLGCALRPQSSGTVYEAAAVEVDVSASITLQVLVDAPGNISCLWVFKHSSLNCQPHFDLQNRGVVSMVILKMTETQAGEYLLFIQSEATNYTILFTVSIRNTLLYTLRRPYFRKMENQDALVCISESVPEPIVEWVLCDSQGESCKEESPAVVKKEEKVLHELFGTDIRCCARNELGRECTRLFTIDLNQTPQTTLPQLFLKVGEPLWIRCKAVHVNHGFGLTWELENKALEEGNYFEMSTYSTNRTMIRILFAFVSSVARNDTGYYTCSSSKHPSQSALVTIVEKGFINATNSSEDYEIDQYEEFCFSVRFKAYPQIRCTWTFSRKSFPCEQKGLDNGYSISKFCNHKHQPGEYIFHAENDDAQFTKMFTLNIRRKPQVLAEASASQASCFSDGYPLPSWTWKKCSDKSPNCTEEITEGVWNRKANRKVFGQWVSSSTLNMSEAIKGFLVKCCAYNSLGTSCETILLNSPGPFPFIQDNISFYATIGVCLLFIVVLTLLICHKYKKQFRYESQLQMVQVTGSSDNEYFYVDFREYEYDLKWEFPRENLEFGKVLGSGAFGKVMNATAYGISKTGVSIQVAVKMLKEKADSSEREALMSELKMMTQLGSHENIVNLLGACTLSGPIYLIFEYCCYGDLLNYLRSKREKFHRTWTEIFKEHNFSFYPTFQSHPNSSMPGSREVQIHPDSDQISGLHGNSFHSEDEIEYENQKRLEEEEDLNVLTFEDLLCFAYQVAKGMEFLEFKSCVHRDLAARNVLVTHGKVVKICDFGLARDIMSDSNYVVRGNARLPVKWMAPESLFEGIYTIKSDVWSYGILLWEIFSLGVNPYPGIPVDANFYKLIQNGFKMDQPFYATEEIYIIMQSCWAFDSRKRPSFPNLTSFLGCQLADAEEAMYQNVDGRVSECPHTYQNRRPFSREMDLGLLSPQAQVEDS

[24] = Cmax in nude mouse xenografted with human U-87 MG cells at 75 mg/kg, po administered once daily for 3 weeks; type: ADME, organism-based; set-up: route oral, time 3 weeks, dose 75 mg/kg; details: in vivo; outline: as §2
[25] = Apparent volume of distribution in rat at 10 mg/kg, po; type: ADME, organism-based; details: in vivo; outline: as §1
[26] = Tmax in rat at 5 mg/kg, iv; type: ADME, organism-based; details: in vivo; outline: as §1
[27] = target: Platelet-derived growth factor receptor beta (Homo sapiens, UniProt P09619); experiment: Inhibition of PDGFRbeta (unknown origin)
Platelet-derived growth factor receptor beta, sequence (P09619 whole entry): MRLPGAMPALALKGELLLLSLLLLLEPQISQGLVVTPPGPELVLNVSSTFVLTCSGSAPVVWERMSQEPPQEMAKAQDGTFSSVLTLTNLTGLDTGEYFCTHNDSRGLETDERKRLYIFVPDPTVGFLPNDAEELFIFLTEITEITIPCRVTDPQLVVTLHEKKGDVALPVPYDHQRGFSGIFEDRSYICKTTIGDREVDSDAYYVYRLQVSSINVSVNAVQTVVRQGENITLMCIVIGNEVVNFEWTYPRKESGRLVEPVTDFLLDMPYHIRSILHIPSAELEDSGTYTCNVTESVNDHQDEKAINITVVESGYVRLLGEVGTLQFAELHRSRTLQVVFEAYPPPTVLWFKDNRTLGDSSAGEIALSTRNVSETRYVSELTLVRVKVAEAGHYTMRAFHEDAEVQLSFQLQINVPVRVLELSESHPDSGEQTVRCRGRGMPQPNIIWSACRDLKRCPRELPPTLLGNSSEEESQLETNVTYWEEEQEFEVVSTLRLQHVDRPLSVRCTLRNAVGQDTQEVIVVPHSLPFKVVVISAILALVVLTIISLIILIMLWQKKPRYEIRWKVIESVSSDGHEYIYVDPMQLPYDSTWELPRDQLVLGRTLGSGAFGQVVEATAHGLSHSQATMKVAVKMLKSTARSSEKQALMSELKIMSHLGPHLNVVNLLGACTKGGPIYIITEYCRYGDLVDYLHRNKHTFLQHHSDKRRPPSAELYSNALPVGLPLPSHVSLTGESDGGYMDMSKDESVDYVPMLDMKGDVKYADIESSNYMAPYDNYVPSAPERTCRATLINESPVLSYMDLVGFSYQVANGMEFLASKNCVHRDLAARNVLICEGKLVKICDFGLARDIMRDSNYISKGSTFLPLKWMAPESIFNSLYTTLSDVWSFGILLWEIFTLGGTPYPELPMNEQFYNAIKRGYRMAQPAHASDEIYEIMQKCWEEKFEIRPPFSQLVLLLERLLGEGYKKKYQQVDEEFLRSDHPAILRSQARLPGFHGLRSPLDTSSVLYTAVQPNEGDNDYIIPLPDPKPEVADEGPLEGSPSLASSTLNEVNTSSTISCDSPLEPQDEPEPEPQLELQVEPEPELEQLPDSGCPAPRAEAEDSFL

[28] = Half life in rat at 5 mg/kg, iv; type: ADME, organism-based; details: in vivo; outline: as §1

Vascular endothelial growth factor receptor 2, sequence (P35968 whole entry, the tested form may be a part): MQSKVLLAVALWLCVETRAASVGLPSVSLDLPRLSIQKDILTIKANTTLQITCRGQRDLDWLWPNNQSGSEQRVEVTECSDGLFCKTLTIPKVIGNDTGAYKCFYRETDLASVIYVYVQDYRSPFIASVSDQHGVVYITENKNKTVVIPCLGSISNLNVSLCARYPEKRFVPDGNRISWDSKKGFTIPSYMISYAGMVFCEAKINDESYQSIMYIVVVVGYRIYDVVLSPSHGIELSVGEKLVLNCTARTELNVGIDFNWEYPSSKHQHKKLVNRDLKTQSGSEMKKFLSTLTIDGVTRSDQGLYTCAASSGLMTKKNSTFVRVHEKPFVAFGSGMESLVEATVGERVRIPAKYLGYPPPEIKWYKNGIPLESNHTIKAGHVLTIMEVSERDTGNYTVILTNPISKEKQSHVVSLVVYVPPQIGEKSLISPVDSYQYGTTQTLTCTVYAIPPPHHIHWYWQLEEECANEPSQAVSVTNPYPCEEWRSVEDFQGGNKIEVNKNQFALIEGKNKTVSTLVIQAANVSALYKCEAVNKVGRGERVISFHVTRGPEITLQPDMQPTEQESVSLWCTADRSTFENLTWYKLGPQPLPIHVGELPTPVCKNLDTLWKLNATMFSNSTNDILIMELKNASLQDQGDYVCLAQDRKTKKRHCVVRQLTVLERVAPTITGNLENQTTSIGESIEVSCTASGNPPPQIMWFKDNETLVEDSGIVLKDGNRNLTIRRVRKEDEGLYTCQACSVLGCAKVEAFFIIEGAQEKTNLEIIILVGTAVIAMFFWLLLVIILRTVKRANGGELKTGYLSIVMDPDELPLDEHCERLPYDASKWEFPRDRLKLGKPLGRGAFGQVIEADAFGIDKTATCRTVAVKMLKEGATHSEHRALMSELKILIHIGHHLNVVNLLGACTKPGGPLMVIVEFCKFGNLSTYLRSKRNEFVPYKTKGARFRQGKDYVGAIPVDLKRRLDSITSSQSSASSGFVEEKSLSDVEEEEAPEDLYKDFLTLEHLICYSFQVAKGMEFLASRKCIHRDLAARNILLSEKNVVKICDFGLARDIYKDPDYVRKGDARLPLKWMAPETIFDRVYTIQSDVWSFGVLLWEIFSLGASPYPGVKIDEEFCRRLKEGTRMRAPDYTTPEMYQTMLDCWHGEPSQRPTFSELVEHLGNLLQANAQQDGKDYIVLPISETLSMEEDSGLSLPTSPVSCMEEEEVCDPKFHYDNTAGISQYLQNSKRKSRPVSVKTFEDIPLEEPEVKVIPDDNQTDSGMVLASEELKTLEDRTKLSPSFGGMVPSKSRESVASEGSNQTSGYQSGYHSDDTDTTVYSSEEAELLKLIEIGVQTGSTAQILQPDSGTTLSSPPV

SMILES: COc1cc2ncnc(Oc3ccc(Nc4nccc5[nH]cc(-c6ccc(F)cc6)c(=O)c45)cc3F)c2cc1OCCCN1CCCCC1
- pIC50 [1]: 6.68
- pIC50 [2]: 7.81

SMILES: COc1cc2ncnc(Oc3ccc(Nc4nccc5c4c(=O)c(-c4ccc(F)cc4)cn5C)cc3F)c2cc1OC
- half-life [3]: 4.27 h
- Ratio IC50 [4]: > 422
- pIC50 [1]: < 5.52
- pIC50 [2]: 8.15
- pIC50 [5]: 7.08

SMILES: COc1cc2ncnc(Oc3ccc(Nc4nccc5[nH]cc(-c6ccc(F)cc6)c(=O)c45)cc3F)c2cc1OCCCN1CCCC1
- pIC50 [1]: 6.84
- pIC50 [2]: 8.09

SMILES: CCN(CC)CCCOc1cc2c(Oc3ccc(Nc4nccc5[nH]cc(-c6ccc(F)cc6)c(=O)c45)cc3F)ncnc2cc1OC
- pIC50 [1]: 6.79
- pIC50 [2]: 8.03
- pIC50 [5]: 6.40

SMILES: COc1cc2c(Oc3ccc(Nc4nccc5[nH]cc(-c6ccc(F)cc6)c(=O)c45)cc3F)ncnc2cc1OCCN1CCOCC1
- pIC50 [2]: 7.61

SMILES: COc1cc2ncnc(Oc3ccc(Nc4nccc5c4c(=O)c(-c4ccc(F)cc4)cn5CC(=O)c4ccccc4)cc3F)c2cc1OC
- pIC50 [1]: < 5.52
- pIC50 [2]: 6.71

SMILES: O=c1c(-c2ccc(F)cc2)c[nH]c2ccnc(Nc3ccc(Oc4ncnc5cc6c(cc45)OCCOCCOCCO6)c(F)c3)c12
- half-life [3]: 0.83 h
- pIC50 [1]: 7.32
- pIC50 [2]: 8.02

SMILES: COc1cc2ncnc(Oc3ccc(Nc4nccc5[nH]c(C)c(-c6ccc(F)cc6)c(=O)c45)cc3F)c2cc1OC
- pIC50 [1]: 6.34
- pIC50 [2]: 6.64

SMILES: COc1cc2c(Oc3ccc(Nc4nccc5[nH]cc(-c6ccc(F)cc6)c(=O)c45)cc3F)ncnc2cc1OCC(C)(C)O
- pIC50 [1]: 7.03
- pIC50 [2]: 7.19

SMILES: CCn1cc(-c2ccc(F)cc2)c(=O)c2c(Nc3ccc(Oc4ncnc5cc(OC)c(OC)cc45)c(F)c3)nccc21
- Ratio IC50 [4]: > 275
- pIC50 [1]: < 5.52
- pIC50 [2]: 7.54

SMILES: COc1cc2ncnc(Oc3ccc(Nc4nccc5[nH]cc(-c6ccc(F)cc6)c(=O)c45)cc3)c2cc1OC
- clearance [6]: 0.167 mL/min/kg
- Cmax [7]: 12100 ng/mL
- Cmax [8]: 25100 ng/mL
- AUC(0-t) at 504 h [9]: 156 µg·h/mL
- Tmax [10]: 3.5 h
- half-life [3]: 10.4 h
- pIC50 [1]: 6.95
- AUC(0-t) at 504 h [11]: 279 µg·h/mL
- pIC50 [12]: 7.55
- ED50 ([13]; 504 h): 25 mg/kg
- TGI ([13]; U-87MG ATCC): Dose-dependent effect
- pIC50 [2]: 8.05
- inhibition in vivo at 75 mg/kg [14]: 81%
- pIC50 [5]: 7.06
- half-life [15]: 12.5 h
- inhibition in vivo at 25 mg/kg [16]: 51%
- AUC(0-inf) [17]: 510 µg·h/mL
- CL/F [18]: 0.333 mL/min/kg
- Cmax [19]: 44000 ng/mL
- Vd [20]: 0.2 L/kg
- AUC(0-inf) [21]: 427 µg·h/mL
- bioavailability [22]: 42%
- pIC50 [23]: 7.77
- Cmax [24]: 16000 ng/mL
- Vz [25]: 0.4 L/kg
- Tmax [26]: 1.8 min
- pIC50 [27]: < 5.70
- half-life [28]: 14 h

SMILES: COc1cc2c(Oc3ccc(Nc4nccc5[nH]cc(-c6ccc(F)cc6)c(=O)c45)cc3F)ncnc2cc1OCCCN1CCOCC1
- pIC50 [1]: 6.64
- pIC50 [2]: 7.66
